{"source": "ChEMBL document CHEMBL3259713", "about": "“Dissecting the structure of thiopeptides: assessment of thiazoline and tail moieties of baringolin and antibacterial activity optimization” (J Med Chem, 2014)", "key": {"[1]": {"tested_on": "Cutibacterium acnes", "assay": "Antibacterial activity against Propionibacterium acnes assessed as growth inhibition after 24 hrs by CLSI M11-A8 broth microdilution method", "type": "functional", "procedure,_shortened": "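This anaerobe was subcultured at least twice from frozen stock on supplemented Brucella agar and grown 48 h before testing. Inoculum was a direct saline suspension at 0.5 McFarland. MIC was by microdilution in Brucella broth with hemin (5 μg/mL), vitamin K1 and 5% lysed horse blood per CLSI M11-A8, 35 °C for 24 h under anaerobic conditions.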"}, "[2]": {"tested_on": "Micrococcus luteus", "assay": "Antibacterial activity against Micrococcus luteus ATCC 9341 assessed as growth inhibition after 24 hrs by CLSI M7-A9 broth microdilution method", "type": "functional", "details": "ATCC 9341, 24 h", "procedure,_shortened": "(§1)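 Isolates from frozen stocks subcultured at least twice on sheep blood agar and grown 24 h before testing. Inoculum made by direct suspension in saline to 0.5 McFarland turbidity. MIC determined by broth microdilution in Mueller-Hinton broth following CLSI M7-A9, incubated at 35 °C for 24 h.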"}, "[3]": {"tested_on": "Bacillus subtilis", "assay": "Antibacterial activity against Bacillus subtilis ATCC 6633 assessed as growth inhibition after 24 hrs by CLSI M7-A9 broth microdilution method", "type": "functional", "details": "ATCC 6633, 24 h", "procedure,_shortened": "as §1"}, "[4]": {"tested_on": "Staphylococcus aureus", "assay": "Antibacterial activity against Staphylococcus aureus assessed as growth inhibition after 24 hrs by CLSI M7-A9 broth microdilution method", "type": "functional", "procedure,_shortened": "as §1"}, "[5]": {"assay": "Solubility of the compound in 0.1 M phosphate buffer after 48 hrs by spectrophotometer analysis", "type": "physicochemical", "procedure,_shortened": "(§2)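 About 1 mg of solid was combined with a known volume of solvent so that the solution was saturated. It was vortexed 1 min, shaken 48 h and centrifuged at 10000 rpm for 3 min. Dissolved compound in the supernatant was measured by absorbance at 304 nm.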"}, "[6]": {"assay": "Solubility of the compound in water after 48 hrs by spectrophotometer analysis", "type": "physicochemical", "procedure,_shortened": "as §2"}}, "note": "Square brackets hold non-standard residues; d marks the D form. Peptide text beside a SMILES is read from it. * marks the point of attachment. Dha = C=C(N)C(=O)O; X1 = O=C(c1cscn1)*"}
{"smiles": "C=C(NC(=O)C(=C)NC(=O)[C@@H]1CCCN1C(=O)[C@H](C)NC(=O)C(=C)NC(=O)c1csc(-c2ccc3c(n2)-c2csc(n2)-c2csc(n2)[C@@H]2CCCN2C(=O)[C@H](Cc2ccc(O)cc2)NC(=O)[C@H]2CSC(=N2)[C@H](Cc2ccccc2)NC(=O)c2csc(n2)[C@H](CC(N)=O)NC(=O)c2nc-3oc2C)n1)C(N)=O", "values": [{"measurement": "MIC", "setting": "[1]", "value": 0.125, "unit": "µg/mL"}, {"measurement": "MIC", "setting": "[2]", "value": 0.5, "unit": "µg/mL"}, {"measurement": "MIC", "setting": "[3]", "value": 0.25, "unit": "µg/mL"}, {"measurement": "MIC", "setting": "[4]", "value": 0.25, "unit": "µg/mL"}]}
{"smiles": "C=C(NC(=O)c1csc(-c2ccc3c(n2)-c2csc(n2)-c2csc(n2)[C@@H]2CCCN2C(=O)[C@H](Cc2ccc(O)cc2)NC(=O)c2csc(n2)[C@H](Cc2ccccc2)NC(=O)c2csc(n2)[C@H](CC(N)=O)NC(=O)c2nc-3oc2C)n1)C(=O)N[C@@H](C)C(=O)N1CCC[C@H]1C(N)=O", "values": [{"measurement": "MIC", "setting": "[1]", "value": 4, "unit": "µg/mL"}, {"measurement": "MIC", "setting": "[2]", "value": 2, "unit": "µg/mL"}, {"measurement": "MIC", "setting": "[3]", "value": 8, "unit": "µg/mL"}, {"measurement": "MIC", "setting": "[4]", "value": 0.5, "unit": "µg/mL"}]}
{"smiles": "Cc1oc2nc1C(=O)N[C@@H](CC(N)=O)c1nc(cs1)C(=O)N[C@@H](Cc1ccccc1)c1nc(cs1)C(=O)N[C@@H](Cc1ccc(O)cc1)C(=O)N1CCC[C@H]1c1nc(cs1)-c1nc(cs1)-c1nc(-c3nc(C(N)=O)cs3)ccc1-2", "values": [{"measurement": "MIC", "setting": "[1]", "value": 8, "unit": "µg/mL"}, {"measurement": "MIC", "setting": "[2]", "value": "> 8", "unit": "µg/mL"}, {"measurement": "MIC", "setting": "[3]", "value": 8, "unit": "µg/mL"}, {"measurement": "solubility at 48 h", "setting": "[5]", "value": 7, "unit": "µg/mL"}, {"measurement": "MIC", "setting": "[4]", "value": 1, "unit": "µg/mL"}]}
{"smiles": "Cc1oc2nc1C(=O)N[C@@H](CC(N)=O)c1nc(cs1)C(=O)N[C@@H](Cc1ccccc1)c1nc(cs1)C(=O)N[C@@H](Cc1ccc(O)cc1)C(=O)N1CCC[C@H]1c1nc(cs1)-c1nc(cs1)-c1nc(-c3nc(C(=O)O)cs3)ccc1-2", "values": [{"measurement": "MIC", "setting": "[1]", "value": 2, "unit": "µg/mL"}, {"measurement": "MIC", "setting": "[2]", "value": "> 8", "unit": "µg/mL"}, {"measurement": "MIC", "setting": "[3]", "value": 8, "unit": "µg/mL"}, {"measurement": "solubility at 48 h", "setting": "[5]", "value": 23, "unit": "µg/mL"}, {"measurement": "MIC", "setting": "[4]", "value": 2, "unit": "µg/mL"}]}
{"smiles": "C=C(NC(=O)c1csc(-c2ccc3c(n2)-c2csc(n2)-c2csc(n2)[C@@H]2CCCN2C(=O)[C@H](Cc2ccc(O)cc2)NC(=O)C2CSC(=N2)[C@H](Cc2ccccc2)NC(=O)c2csc(n2)[C@H](CC(N)=O)NC(=O)c2nc-3oc2C)n1)C(=O)N[C@@H](C)C(=O)N1CCC[C@H]1C(N)=O", "note": "(stereo partly drawn)", "values": [{"measurement": "MIC", "setting": "[1]", "value": 0.125, "unit": "µg/mL"}, {"measurement": "MIC", "setting": "[2]", "value": 0.5, "unit": "µg/mL"}, {"measurement": "MIC", "setting": "[3]", "value": 0.25, "unit": "µg/mL"}, {"measurement": "MIC", "setting": "[4]", "value": 0.25, "unit": "µg/mL"}]}
{"smiles": "C=C(NC(=O)[C@@H]1CCCN1C(=O)[C@H](C)NC(=O)C(=C)NC(=O)c1csc(-c2ccc3c(n2)-c2csc(n2)-c2csc(n2)[C@@H]2CCCN2C(=O)[C@H](Cc2ccc(O)cc2)NC(=O)C2CSC(=N2)[C@H](Cc2ccccc2)NC(=O)c2csc(n2)[C@H](CC(N)=O)NC(=O)c2nc-3oc2C)n1)C(N)=O", "note": "(stereo partly drawn)", "values": [{"measurement": "MIC", "setting": "[1]", "value": 0.5, "unit": "µg/mL"}, {"measurement": "MIC", "setting": "[2]", "value": 1, "unit": "µg/mL"}, {"measurement": "MIC", "setting": "[3]", "value": 0.5, "unit": "µg/mL"}, {"measurement": "MIC", "setting": "[4]", "value": 0.5, "unit": "µg/mL"}]}
{"smiles": "C=C(NC(=O)[C@@H]1CCCN1C(=O)[C@H](C)NC(=O)C(=C)NC(=O)c1csc(-c2ccc3c(n2)-c2csc(n2)-c2csc(n2)[C@@H]2CCCN2C(=O)[C@H](Cc2ccc(O)cc2)NC(=O)c2csc(n2)[C@H](Cc2ccccc2)NC(=O)c2csc(n2)[C@H](CC(N)=O)NC(=O)c2nc-3oc2C)n1)C(N)=O", "values": [{"measurement": "MIC", "setting": "[1]", "value": 8, "unit": "µg/mL"}, {"measurement": "MIC", "setting": "[2]", "value": 2, "unit": "µg/mL"}, {"measurement": "MIC", "setting": "[3]", "value": 0.5, "unit": "µg/mL"}, {"measurement": "MIC", "setting": "[4]", "value": 0.5, "unit": "µg/mL"}]}
{"smiles": "CCOC(=O)c1csc(-c2ccc3c(n2)-c2csc(n2)-c2csc(n2)[C@@H]2CCCN2C(=O)[C@H](Cc2ccc(O)cc2)NC(=O)c2csc(n2)[C@H](Cc2ccccc2)NC(=O)c2csc(n2)[C@H](CC(N)=O)NC(=O)c2nc-3oc2C)n1", "values": [{"measurement": "MIC", "setting": "[1]", "value": 4, "unit": "µg/mL"}, {"measurement": "MIC", "setting": "[2]", "value": 2, "unit": "µg/mL"}, {"measurement": "MIC", "setting": "[3]", "value": "> 8", "unit": "µg/mL"}, {"measurement": "MIC", "setting": "[4]", "value": "> 8", "unit": "µg/mL"}]}
{"smiles": "C=C(NC(=O)C(=C)NC(=O)[C@@H]1CCCN1C(=O)[C@H](C)NC(=O)C(=C)NC(=O)c1csc(-c2ccc3c(n2)-c2csc(n2)-c2csc(n2)[C@@H]2CCCN2C(=O)[C@H](Cc2ccc(O)cc2)NC(=O)c2csc(n2)[C@H](Cc2ccccc2)NC(=O)c2csc(n2)[C@H](CC(N)=O)NC(=O)c2nc-3oc2C)n1)C(N)=O", "values": [{"measurement": "MIC", "setting": "[1]", "value": 8, "unit": "µg/mL"}, {"measurement": "MIC", "setting": "[2]", "value": 2, "unit": "µg/mL"}, {"measurement": "MIC", "setting": "[3]", "value": 1, "unit": "µg/mL"}, {"measurement": "MIC", "setting": "[4]", "value": 0.5, "unit": "µg/mL"}]}
{"smiles": "C=C(NC(=O)C(=C)NC(=O)[C@@H]1CCCN1C(=O)[C@H](C)NC(=O)C(=C)NC(=O)c1cscn1)C(N)=O", "note": "(X1-[Dha]AP[Dha][Dha]-NH2)", "values": [{"measurement": "MIC", "setting": "[1]", "value": 8, "unit": "µg/mL"}, {"measurement": "MIC", "setting": "[2]", "value": 2, "unit": "µg/mL"}, {"measurement": "MIC", "setting": "[3]", "value": "> 8", "unit": "µg/mL"}, {"measurement": "solubility at 48 h", "setting": "[5]", "value": 6650, "unit": "µg/mL"}, {"measurement": "MIC", "setting": "[4]", "value": "> 8", "unit": "µg/mL"}, {"measurement": "solubility at 48 h", "setting": "[6]", "value": 4660, "unit": "µg/mL"}]}
{"smiles": "CCOC(=O)c1csc(-c2ccc3c(n2)-c2csc(n2)-c2csc(n2)[C@@H]2CCCN2C(=O)[C@H](Cc2ccc(O)cc2)NC(=O)C2CSC(=N2)[C@H](Cc2ccccc2)NC(=O)c2csc(n2)[C@H](CC(N)=O)NC(=O)c2nc-3oc2C)n1", "note": "(stereo partly drawn)", "values": [{"measurement": "MIC", "setting": "[1]", "value": 4, "unit": "µg/mL"}, {"measurement": "MIC", "setting": "[2]", "value": 4, "unit": "µg/mL"}, {"measurement": "MIC", "setting": "[3]", "value": 8, "unit": "µg/mL"}, {"measurement": "MIC", "setting": "[4]", "value": "> 8", "unit": "µg/mL"}]}
{"smiles": "Cc1oc2nc1C(=O)N[C@@H](CC(N)=O)c1nc(cs1)C(=O)N[C@@H](Cc1ccccc1)c1nc(cs1)C(=O)N[C@@H](Cc1ccc(O)cc1)C(=O)N1CCC[C@H]1c1nc(cs1)-c1nc(cs1)-c1nc(-c3nc(C(=O)N[C@H]4CC[C@H](C(=O)O)CC4)cs3)ccc1-2", "values": [{"measurement": "MIC", "setting": "[1]", "value": 0.06, "unit": "µg/mL"}, {"measurement": "MIC", "setting": "[2]", "value": 0.5, "unit": "µg/mL"}, {"measurement": "MIC", "setting": "[3]", "value": 0.03, "unit": "µg/mL"}, {"measurement": "solubility at 48 h", "setting": "[5]", "value": 18, "unit": "µg/mL"}, {"measurement": "MIC", "setting": "[4]", "value": 0.03, "unit": "µg/mL"}]}
